Source: ChEMBL document CHEMBL1123760, “Synthesis and oral antifungal activity of novel azolylpropanolones and related compounds” (1987)
Values after ≈ are worked out from the molar mass of the structure shown.

How the values were obtained:
Assay type in all cases: functional
Trichophyton benhamiae = assay: In vitro antifungal activity against Trichophyton asteroides
In short: (§1)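 Broth microdilution MIC in Sabouraud's glucose broth; final inocula 1 × 10^5 cells/mL (yeast) or 1 × 10^5 conidia/mL (mold and dermatophyte).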

Candida albicans [1] = assay: In vitro antifungal activity against Candida albicans; in short: as §1
Candida albicans [2] = assay: Minimum effective concentration for inhibition of pseudomycelium formation in Candida albicans; settings: for minimal effective concentration: Candida albicans, read-out: MEC
In short: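 C. albicans KE-2 (clinical isolate) at a final 1 × 10^6 yeast cells/mL in EMEM with 20% calf serum; compounds diluted by the same microtiter system as for MICs. After incubation, wells were Giemsa-stained (5% in phosphate buffer) and read by microscope. MEC is the lowest concentration preventing typical pseudomycelium formation.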

Aspergillus fumigatus = assay: In vitro antifungal activity against Aspergillus fumigatus; in short: as §1
[3] = Trichophyton benhamiae, read-out: MIC
[4] = Candida albicans, read-out: MIC
[5] = Aspergillus fumigatus, read-out: MIC

SMILES	MIC (Trichophyton benhamiae; [3])	MIC (Candida albicans [1]; [4])	MIC (Aspergillus fumigatus; [5])	MIC (Candida albicans [1])	MIC (Aspergillus fumigatus)	MIC (Trichophyton benhamiae)	minimal effective concentration (Candida albicans [2])	MEC (Candida albicans [2])
COc1ccccc1C(=O)C(O)(Cn1cncn1)c1ccccc1OC (stereo not given)	12.5 µg/mL (≈ 35.4 µM)	> 100 µg/mL	> 100 µg/mL	–	–	–	> 20 µg/mL	–
OC(Cn1cncn1)(c1ccc(Cl)cc1Cl)C(O)(c1ccc(F)cc1)c1cccs1 (stereo not given)	0.8 µg/mL (≈ 1.72 µM)	> 100 µg/mL	> 100 µg/mL	–	–	–	5 µg/mL	–
O=C(c1ccc(F)cc1)C(O)(Cn1cnnc1)c1ccc(Cl)cc1Cl (stereo not given)	> 100 µg/mL	> 100 µg/mL	> 100 µg/mL	–	–	–	> 20 µg/mL	–
CC(C)[C@H]1OS(=O)O[C@]1(Cn1cncn1)c1ccc(Cl)cc1 (stereo not given in full)	0.4 µg/mL (≈ 1.17 µM)	> 100 µg/mL	> 100 µg/mL	–	–	–	0.16 µg/mL	–
Cc1ccc(C(=O)C(O)(Cn2cncn2)c2ccc(C)cc2)cc1 (stereo not given)	1.56 µg/mL (≈ 4.85 µM)	> 100 µg/mL	> 100 µg/mL	–	–	–	20 µg/mL	–
CCCCC(O)(Cn1cncn1)C(=O)c1ccccc1Cl (stereo not given)	0.4 µg/mL (≈ 1.3 µM)	> 100 µg/mL	50 µg/mL (≈ 162 µM)	–	–	–	0.63 µg/mL	–
O=C(c1ccccc1)C(O)(Cn1cncn1)c1ccccc1Cl (stereo not given)	1.6 µg/mL (≈ 4.88 µM)	> 100 µg/mL	> 100 µg/mL	–	–	–	2.5 µg/mL	–
CC(O)(c1ccc(Cl)cc1)C(O)(Cn1cncn1)c1ccc(F)cc1 (stereo not given)	0.4 µg/mL (≈ 1.11 µM)	> 100 µg/mL	> 100 µg/mL	–	–	–	2.5 µg/mL	–
CC(C)C(=O)C(O)(Cn1cncn1)c1ccc(Cl)cc1 (stereo in doubt; 13)	–	–	–	>100 µg/mL	12.5 µg/mL (≈ 42.6 µM)	–	–	0.08 µg/mL
OC(c1ccc(Cl)cc1)C(O)(Cn1cncn1)c1ccc(Cl)cc1 (stereo in doubt; 88)	–	–	–	50 µg/mL (≈ 137 µM)	–	0.39 µg/mL (≈ 1.07 µM)	–	1.25 µg/mL
CC(C)C(O)C(O)(Cn1cncn1)c1ccc(Cl)cc1 (stereo in doubt; 101)	–	–	–	–	–	6.3 µg/mL (≈ 21.3 µM)	–	0.63 µg/mL
O=C1O[C@H](c2ccc(Cl)cc2)[C@@](Cn2cncn2)(c2ccc(Cl)cc2Cl)O1 (stereo in doubt; 129)	–	–	–	–	–	0.2 µg/mL (≈ 0.471 µM)	–	0.04 µg/mL
OC(Cn1cncn1)(c1ccc(F)cc1)C(O)(c1ccccc1)c1ccc(F)cc1 (stereo in doubt; 164)	–	–	–	–	–	>100 µg/mL	–	–
CCC(O)(c1ccc(F)cc1)C(O)(Cn1cncn1)c1ccc(Cl)cc1 (stereo in doubt; 170)	–	–	–	–	25 µg/mL (≈ 66.5 µM)	0.1 µg/mL (≈ 0.266 µM)	–	0.04 µg/mL

The next lines start with results.

MIC (Trichophyton benhamiae; [3])	MIC (Candida albicans [1]; [4])	MIC (Aspergillus fumigatus; [5])	MIC (Candida albicans [1])	MIC (Aspergillus fumigatus)	MIC (Trichophyton benhamiae)	SMILES	minimal effective concentration (Candida albicans [2])	MEC (Candida albicans [2])
0.8 µg/mL (≈ 2.72 µM)	> 100 µg/mL	50 µg/mL (≈ 170 µM)	–	–	–	CCCC(O)(Cn1cncn1)C(=O)c1ccc(Cl)cc1 (stereo not given)	0.31 µg/mL	–
0.1 µg/mL (≈ 0.277 µM)	> 100 µg/mL	100 µg/mL (≈ 277 µM)	–	–	–	CC(O)(c1ccc(F)cc1)C(O)(Cn1ccnc1)c1ccccc1Cl (stereo not given)	1.25 µg/mL	–
1.6 µg/mL (≈ 5.09 µM)	> 100 µg/mL	> 100 µg/mL	–	–	–	CCC(O)(Cn1cncn1)C(=O)c1ccc(Cl)cc1Cl (stereo not given)	20 µg/mL	–
0.2 µg/mL (≈ 0.54 µM)	> 100 µg/mL	> 100 µg/mL	–	–	–	CCCC[C@H]1OC(=O)O[C@]1(Cn1cncn1)c1ccc(Cl)cc1Cl	0.63 µg/mL	–
> 100 µg/mL	> 100 µg/mL	> 100 µg/mL	–	–	–	O=C(c1ccc(F)cc1)C(O)(Cn1cnnc1)c1ccccc1Cl (stereo not given)	> 20 µg/mL	–
6.3 µg/mL (≈ 19.6 µM)	> 100 µg/mL	> 100 µg/mL	–	–	–	CC(C)[C@H]1OC(=O)O[C@@]1(Cn1cncn1)c1ccc(Cl)cc1	0.63 µg/mL	–
0.39 µg/mL (≈ 1.08 µM)	50 µg/mL (≈ 138 µM)	> 100 µg/mL	–	–	–	O=C(c1ccc(Cl)cc1)C(O)(Cn1cncn1)c1ccc(Cl)cc1 (stereo not given)	20 µg/mL	–
1.6 µg/mL (≈ 4.88 µM)	> 100 µg/mL	> 100 µg/mL	–	–	–	O=C(c1ccccc1Cl)C(O)(Cn1cncn1)c1ccccc1 (stereo not given)	> 20 µg/mL	–
–	–	–	50 µg/mL (≈ 144 µM)	–	6.3 µg/mL (≈ 18.1 µM)	OC(c1ccc(F)cc1)C(O)(Cn1cncn1)c1ccc(Cl)cc1 (stereo in doubt; 104)	–	2.5 µg/mL
–	–	–	–	–	1.6 µg/mL (≈ 5.41 µM)	CCCC(O)C(O)(Cn1cncn1)c1ccc(Cl)cc1 (stereo in doubt; 106)	–	0.16 µg/mL
–	–	–	–	25 µg/mL (≈ 72.6 µM)	0.1 µg/mL (≈ 0.29 µM)	CC(C)C(C)(O)C(O)(Cn1cncn1)c1ccc(Cl)cc1Cl (stereo in doubt; 168)	–	0.04 µg/mL
–	–	–	–	6.3 µg/mL (≈ 17.4 µM)	0.1 µg/mL (≈ 0.276 µM)	CC(O)(c1ccc(F)cc1)C(O)(Cn1cncn1)c1ccccc1Cl (stereo in doubt; 181)	–	1.25 µg/mL
–	–	–	–	>100 µg/mL	0.2 µg/mL (≈ 0.495 µM)	CCCCC(O)(c1ccc(F)cc1)C(O)(Cn1cncn1)c1ccccc1Cl (stereo in doubt; 188)	–	2.5 µg/mL
–	–	–	–	50 µg/mL (≈ 154 µM)	0.8 µg/mL (≈ 2.47 µM)	CCCCC(O)(Cn1cncn1)C(C)(O)c1ccc(Cl)cc1 (stereo in doubt; 190)	–	2.5 µg/mL
